Only some compounds are listed: those with a hit (about 1.5% of all), similar ones and a draw of the others.
CHRM4 PAM: human M4 muscarinic receptor positive allosteric modulators, primary screen, CHO-K1 cells, Fluo-8 calcium fluorescence. Muscarinic acetylcholine receptor M4 (Homo sapiens), P08173. CHO-K1 hM4/Gqi5, ACh EC20; 0% = ACh EC20, 100% = maximal ACh. activation, % at 3 µM. actives 0.4% (n = 360,000);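 active = activation above its plate's cutoff, the mean activation of sample wells plus 3 SD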
M4 antag: human M4 muscarinic receptor antagonists, primary screen, CHO cells, Fluo-8 calcium fluorescence | Muscarinic acetylcholine receptor M4 (Homo sapiens), P08173 | inhibition, % at 3 µM | actives 0.73% (n = 360,000) | AID 624125, 2012 | CHO-hM4 cells, ACh EC80;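 active = inhibition above its plate's cutoff, the mean inhibition of sample wells plus 3 SD, cut at about 27% in these data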;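 note: 0% = acetylcholine EC80 with DMSO and 100% = DMSO without agonist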
OXTR potentiate: human OXTR potentiators, primary screen, fluorescence, CHO-OTR cells, Fluo-8 calcium; actives 0.061% (n = 320,000); activation, % at 3 µM; Oxytocin receptor (Homo sapiens), P30559; Fluo-8 calcium fluorescence, potentiator mode; 0% = oxytocin EC15, 100% = EC100; AID 2445, 2010;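 active = activation above that plate's cutoff, the mean activation of tested compounds plus 3 SD, cut at about 6.6% in these data, passing the limit was not always enough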;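 note: 100% uses oxytocin at 75 nM as the full agonist control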
Target sequence (P30559 whole entry, looked up): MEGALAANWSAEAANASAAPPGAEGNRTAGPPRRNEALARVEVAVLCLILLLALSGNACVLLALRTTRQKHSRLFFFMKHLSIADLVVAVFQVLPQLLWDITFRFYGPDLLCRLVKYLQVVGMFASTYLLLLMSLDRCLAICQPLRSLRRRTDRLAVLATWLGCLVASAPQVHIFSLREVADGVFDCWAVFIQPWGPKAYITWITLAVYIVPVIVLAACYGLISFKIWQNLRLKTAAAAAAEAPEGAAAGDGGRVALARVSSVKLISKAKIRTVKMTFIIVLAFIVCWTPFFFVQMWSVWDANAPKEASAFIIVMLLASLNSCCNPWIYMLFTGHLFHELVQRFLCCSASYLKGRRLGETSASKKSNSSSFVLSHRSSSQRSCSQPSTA
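Assay system: CHO-OTR cells, human receptor / Also added: oxytocin at about EC15, sub-maximal agonist stimulus / Dosing: single dose, 3.0 µM nominal final compound concentration / Incubation: 6 min pre-incubation, 100 s read / Technique: Fluo-8 calcium dye fluorescence / Read-out: % activation vs EC15 and EC100 oxytocin / Benchmarks: EC15 oxytocin low, 75 nM oxytocin high / Replicates: singlicate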
OXTR ag: human OXTR agonists, primary screen, fluorescence, CHO-OTR cells, Fluo-8 calcium; Oxytocin receptor (Homo sapiens), P30559; Fluo-8 calcium fluorescence; normalized: DMSO 0%, oxytocin 100%; activation, % at 3 µM; actives 0.32% (n = 320,000); AID 2435, 2010;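 active = activation above the mean of all tested compounds plus 3 SD, cutoff set per screening run, cut at about 20% in these data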;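 note: peak over basal fluorescence ratio from a 100 s FLIPR kinetic read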
V1R ag counter: agonists of human V1a receptor, primary screen, counter-screen for OXTR agonist project, fluorescence, CHO-V1R cells. activation, % at 3 µM. Vasopressin V1a receptor (Homo sapiens), P37288. Fluo-8 calcium fluorescence, agonist mode; 0% DMSO, 100% 3 nM vasopressin. actives 0.25% (n = 320,000);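 active = activation above the mean activation of all tested compounds plus 3 SD, per screening run, cut at about 20% in these data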;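 note: signal is peak over basal fluorescence ratio across a 100 second FLIPR read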
M4 ag: human M4 muscarinic receptor agonists, primary screen, CHO-K1 cells, Fluo-8 calcium fluorescence | activation, % at 3 µM | CHO-K1 hM4/Gqi5; vehicle 0%, full acetylcholine response 100% | actives 0.14% (n = 360,000) | AID 624127, 2012 | Muscarinic acetylcholine receptor M4 (Homo sapiens), P08173;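 active = activation above the run mean over all test wells plus 3 SD, cut at about 32% in these data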;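 note: peak over basal fluorescence ratio per well then scaled between controls; 0% = DMSO wells and 100% = acetylcholine at EC100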
Numbers without * were called inactive; · = no result shown.

SMILES | CHRM4 PAM | M4 antag | OXTR potentiate | OXTR ag | V1R ag counter | M4 ag
COc1cccc2cc(CC(=O)c3ccccc3)c(=O)oc12 | -8 | 6 | -6 | 0 | 3 | 13
O=[N+]([O-])c1ccc(S(=O)(=O)c2cccc(C(F)(F)F)c2)nc1 | -6 | 46* | -12 | 4 | 1 | 3
CN(CC1CCCN(CCc2ccccc2F)C1)C(=O)c1cc2ccccc2o1 (stereo unspecified) | -12 | 37* | · | · | · | 1
CN(CC(=O)NCCc1ccc(S(N)(=O)=O)cc1)CC(=O)Nc1ccc(Cl)c(C(F)(F)F)c1 | 23* | -11 | · | · | · | -1
CCOC(=O)C(=O)c1cn(C2OCC(OC(C)=O)C(OC(C)=O)C2OC(C)=O)c2ccccc12 (stereo unspecified) | 22* | -4 | 0 | -1 | 0 | 2
O=C1CCCN1CCCNCC(=O)N1c2ccccc2Sc2ccccc21 | -18 | 52* | -18 | 1 | 1 | 0
O=c1[nH]c2ccccc2nc1/C=C(\O)c1cccs1 | -7 | 6 | -15 | 23* | 29* | 12
COc1ccc(-c2cc(C(=O)OCC(=O)c3cccc([N+](=O)[O-])c3)c3cc(C)ccc3n2)cc1 | 23* | -8 | 2 | 1 | 0 | 3
CC(=O)c1cccc(NC(=S)NC(=O)Cc2ccc(Cl)cc2)c1 | 3 | -1 | -25 | 26* | 21* | 12
COc1ccc(CN(CC2CCC(C(=O)O)CC2)C(=S)Nc2cc(C)cc(C)c2)cc1 (stereo unspecified) | 19* | -9 | 3 | 1 | 1 | 4
CC(=O)OCCNc1cc(Sc2nc3ccccc3[nH]2)c2nonc2c1[N+](=O)[O-] | -5 | 41* | 6 | -1 | -1 | 2
CC(=O)c1c(C)[nH]c(C(=O)COc2cc(C)ccc2C(C)C)c1C | -8 | 39* | -14 | 9 | 9 | 16
COc1ccc(Nc2nc(-c3ccc4c(c3)NC(=O)CO4)cs2)cc1 | 22* | -4 | -11 | 0 | 3 | 1
CC1=[N+](C)N(c2ccccc2)C(=O)C1N=C/C=C/c1ccccc1 (stereo unspecified) | -15 | 58* | -9 | -1 | 0 | 2
Cc1c(Cl)cccc1NC(=S)N(CCCN1CCOCC1)Cc1cccs1 | -39 | 56* | -5 | -1 | 1 | 2
CCN(CC)CCNC(=O)c1ccc(NC(=O)c2ccc(Cl)c(S(=O)(=O)N3CCCCCC3)c2)cc1 | -46 | 70* | -3 | 0 | 2 | 1
CCCNC(=O)NS(=O)(=O)c1ccc(Cl)cc1 | -1 | 8 | 3 | 0 | 1 | 0
Cc1cccc(NC(=O)C(=O)NCCCc2ccccc2)c1 | · | · | -5 | 1 | 2 | ·
CCNC(=S)Nc1cccc(S(=O)(=O)Nc2ccccc2OC)c1 | 0 | -11 | -26 | 5 | 5 | 5
O=C(CC[C@H]1O[C@@H](n2cnc3c(NC(=O)c4ccccc4)ncnc32)[C@H](O)[C@@H]1O)NCC1CCCO1 (stereo partly specified) | 20* | -22 | · | · | · | 2
COc1cccc(-c2nc(C#N)c(N3CCN(C(=O)c4ccco4)CC3)o2)c1 | 22* | 3 | -11 | 2 | 0 | 1
CCc1ccc(NC(=O)CS(=O)CC(=O)Nc2ccc(F)cc2F)cc1 (stereo unspecified) | 31* | -5 | -1 | 0 | 1 | 0
CCN(CC)c1ccc2cc(C=O)c(=O)oc2c1 | -1 | 10 | -24 | 110* | 88* | 18
O=C(c1ccccc1)N1CCN(C(=O)c2ccccc2)CC1 | 10 | -9 | 4 | 0 | 1 | 1
CN(CC(=O)Nc1cccc(F)c1)CC(=O)Nc1cccc2ccccc12 | -10 | 13 | -8 | 4 | 2 | 28
SMILES | CHRM4 PAM | M4 antag | OXTR potentiate | OXTR ag | V1R ag counter | M4 ag
CCCCCCn1cc(C(=O)OCC)c(=O)c2cc(F)c(F)cc21 | 38* | 15 | 2 | -1 | -1 | -1
CCCCC[C@@H](C)N1C[C@@H](COCc2ccccc2)Oc2cc(N3CCC[C@H]3COC)ccc2S1(=O)=O | -3 | -10 | · | · | · | 1
O=C(OCC(=O)N1CCCc2ccccc21)c1ccc(S(=O)(=O)C(F)F)cc1 | -5 | -8 | -11 | 0 | 1 | 6
COc1ccccc1CNC(=O)C1(C)CCN1C(=O)C1(c2ccccc2)CC1 (stereo unspecified) | 5 | -3 | · | · | · | 2
CCCNC(=O)c1nnsc1S(=O)c1ccc(Cl)cc1 (stereo unspecified) | -8 | 43* | · | · | · | 8
NC(=O)c1c(NC(=O)c2ccncc2)sc2c1CCCC2 | 7 | 2 | -6 | -1 | 0 | 2
CCOc1cc(C(=O)NC(C)c2ccncc2)cc(OCC)c1OCC (stereo unspecified) | 7 | -4 | -3 | -1 | 0 | 3
O=C(CN1CCOCC1)N1c2ccccc2Sc2ccc(Cl)cc21 | -8 | 15 | · | · | · | 0
COc1ccc(/C=C2\COc3ccccc3C2=O)cc1OC | -5 | 5 | 2 | -2 | 5 | 5
Cc1cc(C)c(S(N)(=O)=O)c(C)c1N(C)S(=O)(=O)c1ccc(Cl)cc1 | -1 | 2 | 3 | 1 | 3 | 0
O=C(CN1CCCCC1)N1c2ccccc2Oc2ccccc21 | -20 | 37* | -13 | 1 | 1 | 1
C#CCNC(=O)c1cc2c(Br)ccc(Br)c2nc1N | 9 | -18 | · | · | · | 1
O=C(CCSCCC(=O)NCc1ccc(F)cc1)NCc1ccc(F)cc1 | 5 | -6 | -8 | -2 | -1 | 1
O=C(O)COCC(=O)N1CCN(C(c2ccccc2)c2ccccc2)CC1 | -50 | 41* | 2 | 1 | 1 | 16
Nc1nc(N)c2cc(CNc3ccc(Cl)c(Cl)c3)ccc2n1 | -2 | 6 | · | · | · | 6
CCCCCCCCN1C(=O)[C@H](CC(=O)N2CCSCC2)C[C@@]2(C(=O)OC)CC(C)(C)CC=C12 | -10 | 9 | · | · | · | 2
Cc1cc(/C=C2\C(=N)N3N=C(S(C)(=O)=O)SC3=NC2=O)c(C)n1Cc1ccccc1 | 2 | 0 | -12 | -1 | -1 | 1
Cc1c(CCOC(=O)c2ccccc2)sc[n+]1Cc1ccccc1 | -41 | 64* | 4 | 0 | 1 | -1

Bioassay records: PubChem BioAssay, The Scripps Research Institute Molecular Screening Center
